We go through 13 compounds from article PMC10843616 (European journal of medicinal chemistry, 2023).

The term half-life denotes how long it takes for the measured level to halve. As a reminder, the EC50 is the concentration at which the effect is half-maximal. Usually EC90 stands for the concentration at which the effect reaches the 90% level.

The test system of series [1] is T. b. rhodesiense. The settings on record: 100 mpk once a day; ref as previously reported; cited from earlier work.
The conditions of series [2]: 25 mpk; ref as previously reported; cited from earlier work.
In series [3] the target is tCatL (trypanosomal cathepsin-L) (Trypanosoma brucei rhodesiense, UniProt Q95PM0). Put plainly: tCatL inhibition assay. The settings on record: at 10 μM after 1 hour. The format is biochemical. In short, it runs like this:
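Recombinant tCatL was expressed in Pichia pastoris and purified. Inhibition was run by a previously published protocol, with E-64 as the positive control.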

Series [4] relates to bloodstream forms of T. brucei brucei (strain 427). Put plainly: T. b. brucei growth inhibition, Alamar blue assay. The format is cell-based, Trypanosoma brucei brucei. The settings on record: Hep G2 CC50 / T.b.b EC50. A general note: Resazurin is reduced to fluorescent resorufin, in cell work by metabolically active cells.
Series [5] can be described thus: Human liver microsome stability. The format is in vitro ADME. Conditions: liver microsomes. On the technique in general: Liver microsomes are a subcellular fraction often used to study metabolism.
Series [6] deals with Bloodstream forms of T. b. gambiense (130R). The series is described as follows: T. b. gambiense growth inhibition, resazurin assay. The series is classed as cell-based, Trypanosoma brucei gambiense. Conditions: for SI (CC50/EC50), T.b.g: Hep G2 CC50 / T.b.g EC50.
For series [7], the system named is T. b. brucei AnTat1.1 trypomastigotes expressing Renilla luciferase. The series is described as follows: T. b. brucei acute infection mouse efficacy. Conditions: 5 consecutive days; for parasite growth in vivo, intraperitoneal: 100 mpk IP; for parasite growth in vivo, oral: 100 mpk oral gavage. The format is in vivo, BALB/c mice.
The test system of series [8] is Bloodstream forms of T. b. rhodesiense (STIB 900). Put plainly: T. b. rhodesiense growth inhibition, resazurin assay. The series is classed as cell-based, Trypanosoma brucei rhodesiense. The settings on record: for SI (CC50/EC50), T.b.r: Hep G2 CC50 / T.b.r EC50.
Series [9] can be described thus: Single-dose pharmacokinetics in mice. The settings on record: male, C57BL/6, mouse, plasma, oral, 5 mg/kg. The series is classed as in vivo, mice (C57BL/6.
For series [10], the system named is T. b. rhodesiense STIB 900-luc. The series is described as follows: T. b. rhodesiense acute infection mouse efficacy. The settings on record: four days; for animals surviving to 60 days with no detectable parasitemia: oral. The format is in vivo, NMRI mice. In short, it runs like this:
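Female NMRI mice, five per group, were inoculated i.p. with 1 x 10^4 bloodstream-form STIB 900-luc. Oral gavage started day 3 post-infection for four consecutive days, in PBS with 0.5% hydroxyl-methylcellulose and 0.5% Tween 80. Three mice were infected-untreated controls. Parasitemia was tracked by whole-animal bioluminescence imaging after D-luciferin: twice weekly for two weeks after treatment, then weekly to day 60. Cure meant a day-60 signal not above background.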

The structures appear in SMILES notation. Where two headings read alike, the source gives them in different places.

As for `CSc1ccc(OCc2ncc([N+](=O)[O-])n2C)cc1` [fexinidazole], the “infected mice treated (cured)” value in [1] is recorded as 4 out of 4. Also, the half-life in series [2] was 48 min.
Take `CC(C)C[C@H](NC(=O)[C@H]1O[C@@H]1C(=O)O)C(=O)NCCCCN=C(N)N` [Compound E64, E-64, reference compound]: in [3], the “Percentage inhibition of tCatL” value turned out to be 100%.
On to `O=C(NC/C=C/S(=O)(=O)c1ccccc1)c1ccco1` [Compound 6, (E)-N-[3-(phenylsulfonyl)allyl]furan-2-carboxamide], for which the “SI (CC50/EC50), T.b.b” value in series [4] turned out to be 34.02.
Consider `O=C(N[C@H](/C=C/S(=O)(=O)c1ccccc1)CCc1ccccc1)c1ccc([N+](=O)[O-])o1` [Compound 1], for which, in series [5], the half-life was 10.8 min.
With `CNC(=O)CCCNC(=O)c1ccc([N+](=O)[O-])s1` [Compound 17, N-[4-(methylamino)-4-oxobutyl]-5-nitrothiophene-2-carboxamide], in [3], the “Percentage inhibition of tCatL” value was “inactive”.
Take `Nc1nc(N)nc(Nc2ccc([As]3SCC(CO)S3)cc2)n1` (stereo not shown) [Melarsoprol, reference compound]: in series [6] (Trypanosoma brucei, GAMBIENSE, 68 h, read-out: T.b.g EC50, 130R, 68 h incubation), the EC50 was determined as 7 ± 3 nM.
Take `CS(=O)(=O)/C=C/CNC(=O)c1ccc([N+](=O)[O-])o1` [Compound 7, (E)-N-[3-(methylsulfonyl)allyl]-5-nitrofuran-2-carboxamide]: in series [7], the “parasite growth in vivo, intraperitoneal” value was “ineffective” and the “parasite growth in vivo, oral” value is given as “reduced parasitemia”.
Regarding `O=C(N[C@H](/C=C/S(=O)(=O)c1ccccc1)CCc1ccccc1)c1cc(Cl)c([N+](=O)[O-])[nH]1` [Compound 3, (S,E)-4-chloro-5-nitro-N-[5-phenyl-1-(phenylsulfonyl)pent-1-en-3-yl]-1H-pyrrole-2-carboxamide], the “SI (CC50/EC50), T.b.b” value in series [4] was over 5.13.
Take `CS(=O)(=O)CCCNC(=O)c1cccs1` [Compound 16, N-[3-(methylsulfonyl)propyl]thiophene-2-carboxamide]: the “Percentage inhibition of tCatL” value in series [3] is “inactive”.
For the compound `CNC(=O)/C=C/CNC(=O)c1ccc([N+](=O)[O-])o1` [Compound 11, (E)-N-[4-(methylamino)-4-oxobut-2-en-1-yl]-5-nitrofuran-2-carboxamide], the “SI (CC50/EC50), T.b.r” value in series [8] is recorded as over 340.91. Further, the “SI (CC50/EC50), T.b.b” value in [4] is over 44.38. Further, the “SI (CC50/EC50), T.b.g” value in [6] is recorded as over 159.57.
As to `CNC(=O)/C=C/CNC(=O)c1ccc([N+](=O)[O-])s1` [Compound 10, (E)-N-[4-(methylamino)-4-oxobut-2-en-1-yl]-5-nitrothiophene-2-carboxamide], the concentration at 2 h in series [9] was 720 nM. Further, the “SI (CC50/EC50), T.b.r” value in series [8] was over 535.71. In series [8] (Trypanosoma brucei, RHODESIENSE|STIB900, read-out: EC90 for T. b. rhodesiense), the EC90 stood at 210 nM. Further, the “SI (CC50/EC50), T.b.b” value in [4] is listed as over 138.88. Also, the “SI (CC50/EC50), T.b.g” value in series [6] is over 576.92. For the same compound, in [7], the “parasite growth in vivo, intraperitoneal” value is reported as “suppressed parasite growth” and the “parasite growth in vivo, oral” value is reported as “suppressed parasite growth”. For the same compound, the “animals surviving to 60 days” value in [10] (100 mpk b.i.d, orally) is given as 3 out of 5. The “animals surviving to 60 days with no detectable parasitemia” value in series [10] (200 mpk once daily) is reported as 4 out of 5. In addition, the “animals surviving to 60 days with no detectable parasitemia” value in series [10] (200 mpk twice daily) was 4 out of 5.
Turning to `O=C(NC/C=C/S(=O)(=O)c1ccccc1)c1ccc([N+](=O)[O-])s1` [Compound 4, (E)-5-nitro-N-[3-(phenylsulfonyl)allyl]thiophene-2-carboxamide], the “SI (CC50/EC50), T.b.r” value in series [8] came to 33.47. The “SI (CC50/EC50), T.b.b” value in [4] was 3.21. Besides, the “SI (CC50/EC50), T.b.g” value in [6] is reported as 63.81.
As to `CNC(=O)CCCNC(=O)c1cccs1` [Compound 18, N-[4-(methylamino)-4-oxobutyl]thiophene-2-carboxamide], the “Percentage inhibition of tCatL” value in series [3] is “inactive”.
